# Source: ChEMBL document CHEMBL1136700, “Identification of a broad-spectrum azasordarin with improved pharmacokinetic properties” (Bioorg Med Chem Lett, 2003)
# How the values were obtained:
# [1] = test system: Aspergillus flavus; assay: Minimum inhibitory concentration (MIC) against Aspergillus flavus after 24 hours; assay type: functional
# Method in brief: (§1)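 Antifungal susceptibility read visually; MIC taken as lowest drug concentration giving 90–100% inhibition of visible growth relative to drug-free controls, read over 48 h, or after 24 h where footnoted. Organisms: C. parapsilosis, C. albicans, Cryptococcus neoformans, C. glabrata, Aspergillus fumigatus, Aspergillus flavus.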
# [2] = test system: Candida parapsilosis; assay: Minimum inhibitory concentration (MIC) to Candida parapsilosis after 48 hr; assay type: functional; method in brief: as §1
# [3] = test system: Nakaseomyces glabratus; assay: Minimum inhibitory concentration (MIC) to Candida glabrata after 48 hours; assay type: functional; method in brief: as §1
# [4] = test system: Candida albicans; assay: Minimum inhibitory concentration (MIC) to Candida albicans after 48 hr; assay type: functional; method in brief: as §1
# [5] = test system: Aspergillus fumigatus; assay: Minimum inhibitory concentration (MIC) to Aspergillus fumigatus after 48 hr; assay type: functional; method in brief: as §1
# [6] = test system: Cryptococcus neoformans; assay: Minimum inhibitory concentration against Cryptococcus neoformans after 48 hours; assay type: functional; method in brief: as §1
# [7] = Total body clearance was determined; assay type: ADME, organism-based; conditions: in vivo
# Method in brief: (§2)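 Mice dosed iv at 5 mg/kg or orally at 20 mg/kg, n = 3; drug concentrations measured in plasma/serum over time to derive half-life, Cmax, total body clearance, steady-state volume and oral bioavailability.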
# [8] = Half life period was measured upon oral administration (20 mg/kg); assay type: ADME, organism-based; conditions: in vivo; method in brief: as §2
# [9] = Oral bioavailability; assay type: ADME, organism-based; conditions: eutheria, in vivo; method in brief: as §2
# [10] = Maximum plasma concentration was determined; assay type: ADME, organism-based; method in brief: as §2
# [11] = Half life period was measured upon intravenous administration (5 mg/kg); assay type: ADME, organism-based; conditions: in vivo; method in brief: as §2
# [12] = Volume of steady state concentration was determined; assay type: ADME, organism-based; conditions: in vivo; read-out: Vss; method in brief: as §2
# [13] = Aspergillus flavus, 24 h, read-out: MIC
# [14] = Lodderomyces parapsilosis, 48 h, read-out: MIC
# [15] = Nakaseomyces glabratus, 48 h, read-out: MIC
# [16] = Aspergillus fumigatus, 48 h, read-out: MIC
"MIC [1, 13]","MIC [2, 14]","MIC [3, 15]",MIC [4],"MIC [5, 16]",MIC [6],clearance [7],half-life [8],MIC [1],bioavailability [9],MIC [2],Cmax [10],half-life [11],MIC [3],Vd [12],MIC [5],Structure (SMILES)
128 µg/mL,> 128 µg/mL,1 µg/mL,0.25 µg/mL,> 128 µg/mL,4 µg/mL,–,–,–,–,–,–,–,–,–,–,C=C(C#N)CN1C[C@H](OCC23C[C@@H]4[C@H](C)CC[C@H]4C4(C=O)CC2C=C(C(C)C)[C@@]34C(=O)O)OC[C@H]1C
4 µg/mL,4 µg/mL,0.125 µg/mL,< 0.06 µg/mL,128 µg/mL,< 0.06 µg/mL,–,–,–,–,–,–,–,–,–,–,C=C(Br)CN1C[C@H](OCC23C[C@@H]4[C@H](C)CC[C@H]4C4(C=O)CC2C=C(C(C)C)[C@@]34C(=O)O)OC[C@H]1C
> 128 µg/mL,> 128 µg/mL,1 µg/mL,< 0.06 µg/mL,> 128 µg/mL,> 128 µg/mL,–,–,–,–,–,–,–,–,–,–,C=C(Cl)CN1C[C@H](OCC23C[C@@H]4[C@H](C)CC[C@H]4C4(C=O)CC2C=C(C(C)C)[C@@]34C(=O)O)OC[C@H]1C(F)(F)F
0.5 µg/mL,1 µg/mL,0.125 µg/mL,< 0.06 µg/mL,32 µg/mL,< 0.06 µg/mL,95 mL/min/kg,2.1 h,0.5 µg/mL,100%,1 µg/mL,5950 ng/mL,1.8 h,0.125 µg/mL,7.1 L/kg,32 µg/mL,C=C(Cl)CN1C[C@H](OCC23C[C@@H]4[C@H](C)CC[C@H]4C4(C=O)CC2C=C(C(C)C)[C@@]34C(=O)O)OC[C@H]1C
> 128 µg/mL,> 128 µg/mL,2 µg/mL,0.125 µg/mL,> 128 µg/mL,1 µg/mL,–,–,–,–,–,–,–,–,–,–,C=C(Cl)CON1C[C@H](OCC23C[C@@H]4[C@H](C)CC[C@H]4C4(C=O)CC2C=C(C(C)C)[C@@]34C(=O)O)OC[C@H]1C

# The next lines start with the compound.
Structure (SMILES),"MIC [1, 13]","MIC [2, 14]","MIC [3, 15]",MIC [4],"MIC [5, 16]",MIC [6],clearance [7],half-life [8],MIC [1],bioavailability [9],MIC [2],Cmax [10],half-life [11],MIC [3],Vd [12],MIC [5]
COc1ccc(CN2C[C@H](OCC34C[C@@H]5[C@H](C)CC[C@H]5C5(C=O)CC3C=C(C(C)C)[C@@]45C(=O)O)OC[C@H]2C)cc1,> 128 µg/mL,4 µg/mL,< 0.06 µg/mL,< 0.06 µg/mL,> 128 µg/mL,0.5 µg/mL,–,–,–,–,–,–,–,–,–,–
CC(C)C1=CC2CC3(C=O)[C@@H]4CC[C@@H](C)[C@H]4CC2(CO[C@H]2CN(CC4CC4)[C@H](C)CO2)[C@]13C(=O)O,> 128 µg/mL,> 128 µg/mL,8 µg/mL,2 µg/mL,> 128 µg/mL,> 128 µg/mL,–,–,–,–,–,–,–,–,–,–
CC(C)C1=CC2CC3(C=O)[C@@H]4CC[C@@H](C)[C@H]4CC2(CO[C@H]2CN(C/C=C\Cl)[C@H](C)CO2)[C@]13C(=O)O,> 128 µg/mL,> 128 µg/mL,1 µg/mL,0.125 µg/mL,> 128 µg/mL,128 µg/mL,–,–,–,–,–,–,–,–,–,–
CC(C)C1=CC2CC3(C=O)[C@@H]4CC[C@@H](C)[C@H]4CC2(CO[C@H]2CN[C@H](C)CO2)[C@]13C(=O)O,> 128 µg/mL,> 128 µg/mL,64 µg/mL,8 µg/mL,> 128 µg/mL,> 128 µg/mL,–,–,–,–,–,–,–,–,–,–
C=CC(=O)N1C[C@H](OCC23C[C@@H]4[C@H](C)CC[C@H]4C4(C=O)CC2C=C(C(C)C)[C@@]34C(=O)O)OC[C@H]1C,> 128 µg/mL,> 128 µg/mL,64 µg/mL,8 µg/mL,> 128 µg/mL,128 µg/mL,–,–,–,–,–,–,–,–,–,–
CC(C)C1=CC2CC3(C=O)[C@@H]4CC[C@@H](C)[C@H]4CC2(CO[C@H]2CN(C/C=C\Br)[C@H](C)CO2)[C@]13C(=O)O,> 128 µg/mL,> 128 µg/mL,1 µg/mL,< 0.06 µg/mL,> 128 µg/mL,> 128 µg/mL,–,–,–,–,–,–,–,–,–,–
C=C(Cl)CN1C[C@H](OCC23C[C@@H]4[C@H](C)CC[C@H]4C4(C=O)CC2C=C(C(C)C)[C@@]34C(=O)O)O[C@@H]2CCC[C@H]21,4 µg/mL,4 µg/mL,0.125 µg/mL,< 0.06 µg/mL,64 µg/mL,0.25 µg/mL,–,–,–,–,–,–,–,–,–,–
C=CCN1C[C@H](OCC23C[C@@H]4[C@H](C)CC[C@H]4C4(C=O)CC2C=C(C(C)C)[C@@]34C(=O)O)OC[C@H]1C,> 128 µg/mL,64 µg/mL,0.25 µg/mL,0.125 µg/mL,> 128 µg/mL,128 µg/mL,–,–,–,–,–,–,–,–,–,–
CC(C)CN1C[C@H](OCC23C[C@@H]4[C@H](C)CC[C@H]4C4(C=O)CC2C=C(C(C)C)[C@@]34C(=O)O)OC[C@H]1C,> 128 µg/mL,> 128 µg/mL,1 µg/mL,< 0.06 µg/mL,> 128 µg/mL,32 µg/mL,–,–,–,–,–,–,–,–,–,–
